For one series, the target named is T1, Endothelin-1 receptor (Homo sapiens, UniProt P25101).
T1 sequence (P25101 whole entry): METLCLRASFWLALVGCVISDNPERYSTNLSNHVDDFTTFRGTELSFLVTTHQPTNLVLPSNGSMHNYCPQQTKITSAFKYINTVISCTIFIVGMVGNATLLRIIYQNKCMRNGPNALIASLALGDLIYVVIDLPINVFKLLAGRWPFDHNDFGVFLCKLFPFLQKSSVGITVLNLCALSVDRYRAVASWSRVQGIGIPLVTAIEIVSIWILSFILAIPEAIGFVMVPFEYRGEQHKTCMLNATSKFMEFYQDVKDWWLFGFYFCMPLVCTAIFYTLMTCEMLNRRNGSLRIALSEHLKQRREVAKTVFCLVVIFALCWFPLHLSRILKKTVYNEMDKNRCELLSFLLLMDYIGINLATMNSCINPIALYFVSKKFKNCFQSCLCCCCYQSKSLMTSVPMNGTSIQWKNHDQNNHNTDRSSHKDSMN
Briefly: Binding ability determined by the displacement of [125I]ET1 from the human endothelin A receptor.

Series [1] has as its target T2, Endothelin receptor type B (Homo sapiens, UniProt P24530).
T2 sequence (P24530 whole entry): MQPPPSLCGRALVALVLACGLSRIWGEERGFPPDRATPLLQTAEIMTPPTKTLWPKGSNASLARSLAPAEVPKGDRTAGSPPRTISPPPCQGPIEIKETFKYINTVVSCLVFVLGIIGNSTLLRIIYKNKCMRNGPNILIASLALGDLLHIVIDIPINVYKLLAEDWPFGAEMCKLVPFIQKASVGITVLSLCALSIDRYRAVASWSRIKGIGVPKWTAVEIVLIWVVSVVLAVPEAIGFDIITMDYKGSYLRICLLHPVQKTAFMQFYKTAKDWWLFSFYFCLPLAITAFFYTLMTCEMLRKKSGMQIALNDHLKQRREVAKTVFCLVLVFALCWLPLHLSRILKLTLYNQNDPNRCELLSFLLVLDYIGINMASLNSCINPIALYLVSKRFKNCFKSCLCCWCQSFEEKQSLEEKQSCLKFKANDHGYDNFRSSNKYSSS
Briefly: Binding ability determined by the displacement of [125 I]ET-3 from the human Endothelin B receptor.

For series [2], the target named is Endothelin receptor, ET-A/ET-B (Homo sapiens) (UniProt P24530+P25101). Briefly: Ratio of binding affinity towards human endothelin receptor type A to human endothelin receptor type B (hETA to hETB). In kind it is protein assay.
The nature of series [3]: Half life (5 mg/kg) when administered intravenously. In kind it is ADME, organism-based. The note with it: in vivo, iv. A digest of the protocol:
(§1)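 Rats dosed at 5 mg/kg by intravenous injection and by oral gavage. Time course of plasma drug levels compared between the two routes to give half-life and AUC0-∞. Oral bioavailability F is calculated from the two routes.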

A short description of series [4]: Half life (5 mg/kg) when administered orally. In kind it is ADME, organism-based. The note with it: in vivo, po. The method in brief:
as §1

Series [5] can be described thus: Total drug exposure (5 mg/kg) when administered intravenously. The format is ADME, organism-based. The conditions noted are these: in vivo, iv. A digest of the protocol: as §1
Series [6] in a line: Oral bioavailability. In kind it is ADME, organism-based. The conditions noted are these: eutheria, in vivo. The method in brief:
as §1

Series [7] is described as follows: Total drug exposure (5 mg/kg) when administered orally. In kind it is ADME, organism-based. The conditions noted are these: in vivo, po. The method in brief: as §1

Turning to `COCCOc1ccc([C@H]2[C@H](C(=O)O)[C@@H](c3ccc4c(c3)OCO4)CN2CC(=O)NC(c2ccccc2C)c2ccccc2C)cc1` (stereo in doubt; form 1) [listing 1 of 2 here], the IC50 stood at 20600 nM on Endothelin-1 receptor and 1.7 nM in series [1].

Turning to `COc1ccc([C@H]2[C@H](C(=O)O)[C@@H](c3ccc4c(c3)OCO4)CN2CC(=O)NC2c3ccccc3-c3ccccc32)cc1`, the Ratio in series [2] came to 2.05. Further, the results for the IC50 (on Endothelin-1 receptor; in series [1]) were 1230 nM and 600 nM, respectively.

For the compound `COCCOc1ccc([C@H]2[C@H](C(=O)O)[C@@H](c3ccc4c(c3)OCO4)CN2CC(=O)NC(c2ccccc2C)c2ccccc2C)cc1` (stereo in doubt; form 2), the Ratio in series [2] stood at 16000.

On to `CC(C)OCCOc1ccc([C@H]2[C@H](C(=O)O)[C@@H](c3ccc4c(c3)OCO4)CN2CC(=O)NC(c2ccccc2)C(C)(C)C)cc1` (stereo partly specified), for which the Ratio in series [2] was determined as 454. For the same compound, the IC50 on Endothelin-1 receptor turned out to be 322 nM; in series [1], 0.71 nM.

In the case of `CCc1ccccc1C(NC(=O)CN1C[C@H](c2ccc3c(c2)OCO3)[C@@H](C(=O)O)[C@@H]1c1ccc(OCCOC(C)C)cc1)c1ccccc1C` (stereo partly specified), the Ratio in series [2] was determined as 4320. Besides, the results for the IC50 (on Endothelin-1 receptor; in series [1]) were 14300 nM and 3.3 nM, respectively.

With `COc1ccc([C@H]2[C@H](C(=O)O)[C@@H](c3ccc4c(c3)OCO4)CN2CC(=O)NC(CC(C)C)c2ccccc2)cc1` (stereo partly specified), the Ratio in series [2] was found to be 4. Also, the half-inhibitory concentration (IC50) at Endothelin-1 receptor came out at 13.6 nM; in series [1], 3.4 nM.

In the case of `COc1ccc([C@H]2[C@H](C(=O)O)[C@@H](c3ccc4c(c3)OCO4)CN2CC(=O)NC(Cc2ccccc2)c2ccccc2)cc1` (stereo partly specified), in series [2], the Ratio turned out to be 0.08. Besides, the half-maximal inhibitory concentration (IC50) turned out to be 3.9 nM on Endothelin-1 receptor and 47 nM in series [1].

In the case of `COc1ccc([C@H]2[C@H](C(=O)O)[C@@H](c3ccc4c(c3)OCO4)CN2CC(=O)NC(c2ccccc2)c2ccccc2)cc1`, in series [2], the Ratio came to 5.67. The IC50 on Endothelin-1 receptor was determined as 45.9 nM; in series [1], 8.1 nM.

Regarding `Cc1ccccc1C(NC(=O)CN1C[C@H](c2ccc3c(c2)OCO3)[C@@H](C(=O)O)[C@@H]1c1ccc(OCCOC(C)C)cc1)c1ccccc1C` (stereo in doubt; form 2) [listing 1 of 2 here], the Ratio in series [2] worked out at 23400.

`CCCC(NC(=O)CN1C[C@H](c2ccc3c(c2)OCO3)[C@@H](C(=O)O)[C@@H]1c1ccc(OC)cc1)c1ccccc1` (stereo partly specified): the Ratio in series [2] is 0.51. In addition, the concentration for half-maximal inhibition (IC50) at Endothelin-1 receptor came out at 3.7 nM; in series [1], 7.3 nM.

Consider `COc1ccc([C@H]2[C@H](C(=O)O)[C@@H](c3ccc4c(c3)OCO4)CN2CC(=O)NCC(c2ccccc2)c2ccccc2)cc1`, for which, in series [2], the Ratio amounted to 1.84. In addition, the IC50 on Endothelin-1 receptor is 199 nM; in series [1] it was 108 nM.

Turning to `COc1ccc([C@H]2[C@H](C(=O)O)[C@@H](c3ccc4c(c3)OCO4)CN2CC(=O)NC(c2ccccc2)C(C)(C)C)cc1` (stereo partly specified), the Ratio in series [2] was found to be 9.36. Further, the values for the IC50 (at Endothelin-1 receptor; in series [1]) were 8.8 nM and 0.94 nM, respectively.

For `COc1ccc([C@H]2[C@H](C(=O)O)[C@@H](c3ccc4c(c3)OCO4)CN2CC(=O)NC(C)c2ccccc2C)cc1` (stereo partly specified), the Ratio in series [2] came out at 0.89. Besides, the IC50 at Endothelin-1 receptor was 16 nM; in series [1] it was 18 nM.

In the case of `COc1ccc([C@H]2[C@H](C(=O)O)[C@@H](c3ccc4c(c3)OCO4)CN2CC(=O)NC(c2ccccc2C)c2ccccc2C)cc1`, the Ratio in series [2] turned out to be 146. Besides, the IC50 worked out at 161 nM on Endothelin-1 receptor and 1.1 nM in series [1].

Turning to `COCCOc1ccc([C@H]2[C@H](C(=O)O)[C@@H](c3ccc4c(c3)OCO4)CN2CC(=O)NC(c2ccccc2C)c2ccccc2C)cc1.O=C(O)C(F)(F)F` (stereo in doubt; form 2), the half-life is 2.9 h in series [3] and 0.55 h in series [4]. Moreover, the IC50 came to 27000 nM at Endothelin-1 receptor and 1.7 nM in series [1]. The results for the AUC in series [5] and in series [7] were 2500 ng·h/mL and 200 ng·h/mL, respectively. The compound also showed a bioavailability in series [6] of 8%.

Take `CCCCC(NC(=O)CN1C[C@H](c2ccc3c(c2)OCO3)[C@@H](C(=O)O)[C@@H]1c1ccc(OC)cc1)c1ccccc1` (stereo partly specified): in series [2], the Ratio turned out to be 0.32. For the same compound, the IC50 came to 1.6 nM on Endothelin-1 receptor and 5 nM in series [1].

In the case of `COCCOc1ccc([C@H]2[C@H](C(=O)O)[C@@H](c3ccc4c(c3)OCO4)CN2CC(=O)NC(c2ccccc2C)c2ccccc2C)cc1` (stereo in doubt; form 1) [listing 2 of 2 here], the Ratio in series [2] was 12100.

As for `Cc1ccccc1C(NC(=O)CN1C[C@H](c2ccc3c(c2)OCO3)[C@@H](C(=O)O)[C@@H]1c1ccc(OCCOC(C)C)cc1)c1ccccc1C` (stereo in doubt; form 1), the Ratio in series [2] was 27200.

`COc1ccc([C@H]2[C@H](C(=O)O)[C@@H](c3ccc4c(c3)OCO4)CN2CC(=O)NC(c2ccccc2)c2ccccc2C)cc1` (stereo partly specified): the Ratio in series [2] turned out to be 18.7. For the same compound, the IC50 on Endothelin-1 receptor amounted to 63.5 nM; in series [1], 3.4 nM.

Regarding `COc1ccc([C@H]2[C@H](C(=O)O)[C@@H](c3ccc4c(c3)OCO4)CN2CC(=O)NC(C)c2ccccc2)cc1` (stereo partly specified), the Ratio in series [2] was 0.28. The IC50 on Endothelin-1 receptor came out at 5.5 nM; in series [1], 20 nM.

For `COc1ccc([C@H]2[C@H](C(=O)O)[C@@H](c3ccc4c(c3)OCO4)CN2CC(=O)NC(c2ccccc2)(c2ccccc2)c2ccccc2)cc1`, in series [2], the Ratio was found to be 0.58. Also, the figures for the IC50 (on Endothelin-1 receptor; in series [1]) were 432 nM and 744 nM, respectively.

Consider `Cc1ccccc1C(NC(=O)CN1C[C@H](c2ccc3c(c2)OCO3)[C@@H](C(=O)O)[C@@H]1c1ccc(OCCOC(C)C)cc1)c1ccccc1C.O=C(O)C(F)(F)F` (stereo in doubt; form 1), for which the half-life in series [3] was 1.8 h; in series [4], 4.8 h. In addition, the IC50 at Endothelin-1 receptor was determined as 51700 nM; in series [1] it was 1.9 nM. Further, the results for the AUC in series [5] and in series [7] were 3030 ng·h/mL and 730 ng·h/mL, respectively. The bioavailability in series [6] worked out at 24%.

Consider `CCC(NC(=O)CN1C[C@H](c2ccc3c(c2)OCO3)[C@@H](C(=O)O)[C@@H]1c1ccc(OC)cc1)c1ccccc1` (stereo partly specified), for which the Ratio in series [2] was 0.38. Besides, the results for the IC50 (on Endothelin-1 receptor; in series [1]) were 1 nM and 2.6 nM, respectively.

For `COc1ccc([C@H]2[C@H](C(=O)O)[C@@H](c3ccc4c(c3)OCO4)CN2CC(=O)NC(c2ccccc2)c2cc(C)ccc2C)cc1` (stereo partly specified), the Ratio in series [2] stood at 3.94. The IC50 at Endothelin-1 receptor amounted to 122 nM; in series [1] it was 31 nM.

Turning to `CCc1ccccc1C(NC(=O)CN1C[C@H](c2ccc3c(c2)OCO3)[C@@H](C(=O)O)[C@@H]1c1ccc(OC)cc1)c1ccccc1CC`, the Ratio in series [2] is 15.2. In addition, the IC50 at Endothelin-1 receptor was determined as 100 nM; in series [1] it was 6.6 nM.

In the case of `COCCOc1ccc([C@H]2[C@H](C(=O)O)[C@@H](c3ccc4c(c3)OCO4)CN2CC(=O)NC(c2ccccc2)C(C)(C)C)cc1` (stereo partly specified), the Ratio in series [2] came to 222. In addition, the half-inhibitory concentration (IC50) was 488 nM at Endothelin-1 receptor and 2.2 nM in series [1].

With `COc1ccc([C@H]2[C@H](C(=O)O)[C@@H](c3ccc4c(c3)OCO4)CN2CC(=O)NC(c2ccccc2)C(C)C)cc1` (stereo partly specified), in series [2], the Ratio is 0.33. The IC50 at Endothelin-1 receptor is 0.7 nM; in series [1], 2.1 nM.

With `Cc1ccccc1C(NC(=O)CN1C[C@H](c2ccc3c(c2)OCO3)[C@@H](C(=O)O)[C@@H]1c1ccc(OCCOC(C)C)cc1)c1ccccc1C` (stereo in doubt; form 2) [listing 2 of 2 here], the values for the IC50 (on Endothelin-1 receptor; in series [1]) were 77400 nM and 3.3 nM, respectively.

As to `COc1ccc([C@H]2[C@H](C(=O)O)[C@@H](c3ccc4c(c3)OCO4)CN2CC(=O)NC(CC(C)(C)C)c2ccccc2)cc1` (stereo partly specified), in series [2], the Ratio came out at 26.2. The IC50 at Endothelin-1 receptor amounted to 131 nM; in series [1], 5 nM.

As for `CCC(CC)C(NC(=O)CN1C[C@H](c2ccc3c(c2)OCO3)[C@@H](C(=O)O)[C@@H]1c1ccc(OC)cc1)c1ccccc1` (stereo partly specified), in series [2], the Ratio turned out to be 2.27. Moreover, the IC50 at Endothelin-1 receptor is 2.5 nM; in series [1] it was 1.1 nM.

Consider `CCc1ccccc1C(NC(=O)CN1C[C@H](c2ccc3c(c2)OCO3)[C@@H](C(=O)O)[C@@H]1c1ccc(OC)cc1)c1ccccc1C` (stereo partly specified), for which, in series [2], the Ratio was found to be 123. Also, the IC50 is 749 nM at Endothelin-1 receptor and 6.1 nM in series [1].
